Assay results: the EternaBench riboswitch data

System: MS2 coat protein
Assay: apparent Kd, MS2 coat protein; higher = weaker binding; RNA-MaP array; tryptophan 2.4 mM where present
Outline: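 The apparent Kd comes from binding curves fitted cluster by cluster, filtered, and summarised as a median. Those curves followed SNAP-549-labelled MS2 coat protein from 0.7 or 1.5 nM, doubling to 3 µM, on Illumina sequencing-chip clusters where stalled E. coli RNA polymerase had transcribed the designs, without and then with constant ligand. The buffer was 100 mM Tris-HCl pH 7.5, 80 mM KCl, 4 mM MgCl2, BSA, DTT, yeast tRNA and Tween-20, and green signal was normalised to red-channel RNA signal and control-cluster median Fmax.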

[1] = designed as: OFF switch for tryptophan, no ligand
[2] = ligand present: tryptophan, designed as: OFF switch for tryptophan
[3] = designed as: ON switch for tryptophan, no ligand
[4] = ligand present: tryptophan, designed as: ON switch for tryptophan

Sequence: CCUAUGCAGUCGGCCGCCACUGAUAAAGUUAUCUUUACCUCAGAAACAUGAGGAUCACCCAUGUACAGGACCGGGACUGUAUAGG
- apparent Kd [1]: 12.7 nM
- apparent Kd [2]: 19.8 nM

Sequence: CGCGGUUGAGAUGGGCCUUUGAUAAGUCUGCGAGGACCGGUACGGCCGCCACUCGAGGACAUGAGGAUCACCCAUGUACUUCGCG
- apparent Kd [1]: 47.3 nM
- apparent Kd [2]: 17.8 nM

Sequence: CUAUAAAUAGCGGCCGCCACUUACUCAUGAGGUAACAACAUGAGGAUCACCCAUGUUUGAGGAUCAAGGACCGGGCUAUUUAUAG
- apparent Kd [3]: 29.8 nM
- apparent Kd [4]: 17.6 nM

Sequence: CUAUAUGGAAACAUAUAGAAGCGAAAGCAACGAGGACCGGUACGGCCGCCACUCGAAGAGUGGUGGACAUGAGGAUCACCCAUGU
- apparent Kd [3]: 63.3 nM
- apparent Kd [4]: 52.8 nM

Sequence: GACCCAUGAGUUGUAAAAGCUCAUGGGUCGCGAGGACCGGUACGGCCGCCACUCGGCUGUACAUGAGGAUCACCCAUGUCAGGGU
- apparent Kd [3]: 134 nM
- apparent Kd [4]: 761 nM

Sequence: GAUACUAUGAAAGUAGUAUCUACGUGUUGACGAGGACCGGUACGGCCGCCACUCGACAUGAGGAUCACCCAUGUAUAGAAUAUGU
- apparent Kd [3]: 20.6 nM
- apparent Kd [4]: 14.8 nM

Sequence: GAUAUGGAAACAUGUCAGAUCCUUACCGGUCGAGGACCGGUACGGCCGCCACUCGAAAACGAGGAACAUGAGGAUCACCCAUGUA
- apparent Kd [1]: 49.7 nM
- apparent Kd [2]: 87.5 nM

Sequence: GCGACCCUGAGAUCCUGCGUAACGUGAACACGAGGACCGGUACGGCCGCCACUCGAGAGAACAUGAGGAUCACCCAUGUCUGAGC
- apparent Kd [1]: 20.4 nM
- apparent Kd [2]: 22.2 nM

Sequence: GGAUGGAACUCGGCCGCCACUGGUGAUCCUAAUGUACAUGAGGAUCACCCAUGUACAUGAGAAGAUAGGACCGGGAGAUAACAUG
- apparent Kd [3]: 27.7 nM
- apparent Kd [4]: 19.8 nM

Sequence: GGGAGGGAGGCGGCCGCCACUGAUUUUCAUAUAUAUAUAACAUGAGGAUCACCCAUGUAGAUAUACAGGACCGGGCCUUUUUUUU
- apparent Kd [3]: 20.4 nM
- apparent Kd [4]: 19.5 nM

Sequence: GGUAUGUAUUCGGAAACGAAUGCAUACCAACGAGGACCGGUACGGCCGCCACUCGGCCGUGAUCAACAUGAGGAUCACCCAUGUA
- apparent Kd [1]: 15.8 nM
- apparent Kd [2]: 26.8 nM

Sequence: GGUUACUCUACGGCCGCCACUGAACAUGAGGAUCACCCAUGUAAUGUUCAGACGUCUUUAGACGACAGGACCGGGUAGUGUAACC
- apparent Kd [3]: 178 nM
- apparent Kd [4]: 151 nM

Sequence: GGUUACUCUACGGCCGCCACUGUAAUGUAAAGAUUCCUGUACAUGACAUGAGGAUCACCCAUGUGCAGGACCGGGUAGUGUAACC
- apparent Kd [3]: 194 nM
- apparent Kd [4]: 52.6 nM

Sequence: GUCUUGGGAUCGGCCGCCACUACAUGAGGAUCACCCAUGUGGACAAAUAGGGUUUUUAAGCUCGGUAGGACCGGGAUUCGGACAU
- apparent Kd [1]: 12.9 nM
- apparent Kd [2]: 56.9 nM

Sequence: UAACAUGAGGAUCACCCAUGUAUACUAAGUCGAGGACCGGUACGGCCGCCACUCGAACUUCAAGAAUAGGCGGUAAAUGUAAGUA
- apparent Kd [1]: 11.5 nM
- apparent Kd [2]: 13.3 nM

Sequence: UAAUAAGUACCGGUUCUCAGAUCCUCAUGUCGAGGACCGGUACGGCCGCCACUCGAAACAUGAGGAUCACCCAUGUAAUAAUAAU
- apparent Kd [1]: 36.2 nM
- apparent Kd [2]: 31.7 nM

Sequence: UAUUAUCAGUCGGCCGCCACUGACACAUGAGGAUCACCCAUGUAAUUUGGGUUAUAUAUAAAUUACAGGACCGGGACAAAUGCUA
- apparent Kd [1]: 341 nM
- apparent Kd [2]: 280 nM

Sequence: UCGGACAUGAGGAUCACCCAUGUAAAUCCUCGAGGACCGGUACGGCCGCCACUCGAACGAGUGGCACGCGAGUGCGCACUCGCGU
- apparent Kd [3]: 30.9 nM
- apparent Kd [4]: 27.7 nM

Sequence: UGAUACCAGUCGGCCGCCACUACAUGAGGAUCACCCAUGUAUGGGUCAAUGCUAGAUACUAGCAGUAGGACCGGGACUGGUAUCU
- apparent Kd [1]: 11.4 nM
- apparent Kd [2]: 36.1 nM

Sequence: UGGGUACCGACGGCCGCCACUGACUAUAGACAUGAGGAUCACCCAUGUAGAGAUCCUAGACUACCCAGGACCGGGUCUGGUGCUA
- apparent Kd [1]: 124 nM
- apparent Kd [2]: 220 nM

Sequence: UGUAUUGGAAACAGUACUAGUGAUCCGGUCCGAGGACCGGUACGGCCGCCACUCGAUAUAAAUAAACAUGAGGAUCACCCAUGUA
- apparent Kd [1]: 14.9 nM
- apparent Kd [2]: 29.8 nM

Sequence: UGUCGGCGUAAGUUGGCAUGUCUUGCUGGUCGAGGACCGGUACGGCCGCCACUCGAUCCUUCGCACAUGAGGAUCACCCAUGUUG
- apparent Kd [3]: 18.3 nM
- apparent Kd [4]: 17.1 nM

Sequence: UUACAUGAGGAUCACCCAUGUUUACUAUGUCGAGGACCGGUACGGCCGCCACUCGUAUUUGAUGAUUUAGGUGCCACAAGUUAUU
- apparent Kd [1]: 21.2 nM
- apparent Kd [2]: 20.5 nM

Sequence: UUAUGCAGGUCGGCCGCCACUACACACAUGAGGAUCACCCAUGUAGUUACUGGGUGAAGUGGCAGUAGGACCGGGACCUGCAUAU
- apparent Kd [3]: 371 nM
- apparent Kd [4]: 227 nM

Sequence: UUCUUUAAGUCGGCCGCCACUGAAACAUGAGGAUCACCCAUGUAAAUUUGGGAGUAGGUAUAUUACAGGACCGGGACUAUAGUAA
- apparent Kd [1]: 29.9 nM
- apparent Kd [2]: 54.8 nM

Sequence: UUGCCCAGUACGGCCGCCACUGUGUGCAGGGAACCCAGGUCCACAUGAGGAUCACCCAUGUACAGCAGGACCGGGUACUUGCAAU
- apparent Kd [1]: 9.03 nM
- apparent Kd [2]: 11.7 nM
